The results in this text go back to ChEMBL document CHEMBL3232745, “Design, synthesis and evaluation of novel diaryl pyrrolopyrimidine and pyrrolothiazine derivatives as inhibitors of tumor necrosis factor stimulated gene-14 (TSG-14) production” (2014).

The structures appear in SMILES notation.

In this assay the test system is Rattus norvegicus. In words: Antiinflammatory activity in albino rat assessed as inhibition of LPS-induced TSG-14 production at 30 mg/kg, po administered 30 mins before LPS challenge measured after 4 to 6 hrs by ELISA relative to control. Format: functional. In a few lines:
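Male albino rats (~200 g), three per group, dosed orally with compound suspended in 0.5% carboxymethylcellulose. LPS (Escherichia coli B055/B5, 0.1 mg/kg ip) was given 30 min after dosing. Sera were collected 4-6 h after LPS and assayed in duplicate by sandwich ELISA for rat PTX3/TSG-14 (detection limit <0.02 ng/mL). Percent inhibition was taken against an untreated LPS control, as mean ± S.E.M. (n = 3).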
With `CCSc1nc2c(cc(-c3ccccc3)n2-c2ccccc2)c(=N)s1`, the inhibition in vivo at 30 mg/kg was 0%.

In the case of `CCC(C)Sc1nc2c(cc(-c3ccc(C)cc3)n2-c2ccccc2)c(=N)s1` (stereo not given), the inhibition in vivo at 30 mg/kg is 2%.

For `CCC(C)Sc1nc2c(cc(-c3ccc(Br)cc3)n2-c2ccccc2)c(=N)s1` (stereo not given), the inhibition in vivo at 30 mg/kg came out at 70%.

With `CCn1c(=S)[nH]c2c(cc(-c3ccc(C)cc3)n2-c2ccccc2)c1=N`, the inhibition in vivo at 30 mg/kg came out at 60%.

As to `CCC(C)Sc1nc2c(cc(-c3ccccc3)n2-c2ccccc2)c(=N)s1` (stereo not given), the inhibition in vivo at 30 mg/kg worked out at 50%.

On to `N=c1c2cc(-c3ccc(Br)cc3)n(-c3ccccc3)c2[nH]c(=S)n1N`, for which the inhibition in vivo at 30 mg/kg is 33%.

As for `CCn1c(=S)[nH]c2c(cc(-c3ccc(Br)cc3)n2-c2ccccc2)c1=N`, the inhibition in vivo at 30 mg/kg came out at 80%.

For `CCSc1nc2c(cc(-c3ccc(C)cc3)n2-c2ccccc2)c(=N)s1`, the inhibition in vivo at 30 mg/kg was found to be 0%.

`Cc1ccc(-c2cc3c(=N)sc(=S)[nH]c3n2-c2ccccc2)cc1`: the inhibition in vivo at 30 mg/kg was determined as 0%.

As to `CCn1c(=S)[nH]c2c(cc(-c3ccc(Cl)cc3)n2-c2ccccc2)c1=N`, the inhibition in vivo at 30 mg/kg is 61%.

As for `CCSc1nc2c(cc(-c3ccc(Br)cc3)n2-c2ccccc2)c(=N)s1`, the inhibition in vivo at 30 mg/kg was determined as 1%.

Consider `N=c1c2cc(-c3ccccc3)n(-c3ccccc3)c2[nH]c(=S)n1N`, for which the inhibition in vivo at 30 mg/kg came out at 23%.

On to `N=c1sc(=S)[nH]c2c1cc(-c1ccccc1)n2-c1ccccc1`, for which the inhibition in vivo at 30 mg/kg amounted to 0%.

As for `CCSc1nc2c(cc(-c3ccc(Cl)cc3)n2-c2ccccc2)c(=N)s1`, the inhibition in vivo at 30 mg/kg came out at 1%.

As to `N=c1sc(=S)[nH]c2c1cc(-c1ccc(Br)cc1)n2-c1ccccc1`, the inhibition in vivo at 30 mg/kg was 44%.

Turning to `N=c1c2cc(-c3ccc(Cl)cc3)n(-c3ccccc3)c2[nH]c(=S)n1N`, the inhibition in vivo at 30 mg/kg was found to be 0%.

As to `Cc1ccc(-c2cc3c(=N)n(N)c(=S)[nH]c3n2-c2ccccc2)cc1`, the inhibition in vivo at 30 mg/kg worked out at 0%.

Consider `N=c1sc(=S)[nH]c2c1cc(-c1ccc(Cl)cc1)n2-c1ccccc1`, for which the inhibition in vivo at 30 mg/kg is 2%.

As to `CCC(C)Sc1nc2c(cc(-c3ccc(Cl)cc3)n2-c2ccccc2)c(=N)s1` (stereo not given), the inhibition in vivo at 30 mg/kg amounted to 2%.

In the case of `CCn1c(=S)[nH]c2c(cc(-c3ccccc3)n2-c2ccccc2)c1=N`, the inhibition in vivo at 30 mg/kg is 65%.

As usually defined, the inhibition in vivo is how much of the control response was suppressed.
